Results as given in paper PMC6512341 (ACS chemical neuroscience, 2018).

How the values were obtained:
[1] = Pilot brain and plasma pharmacokinetic studies of SW-100; format: in vivo, C57BL/6 male mice; conditions: male, C57BL/6, mouse, ip, 20 mg/kg
[2] = Hepatocyte stability, human; format: in vitro ADME; conditions: hepatocytes
Fmr1^−/− mice [3] = experiment: Temporal order memory task; format: in vivo; conditions: 20 mg/kg IP
[4] = tested on: TA98, TA100, TA1535, TA1537, WP2 uvrA; experiment: Ames test; format: cell-based, Salmonella typhimurium, Escherichia coli; conditions: presence and absence of S9 mix
Fmr1^−/− mice [5] = experiment: Novel object recognition task; format: in vivo; conditions: 20 mg/kg IP
CYP2D6 = CYP2D6 (Homo sapiens, UniProt P10635); experiment: CYP inhibition, 2D6; format: in vitro ADME
[6] = Liver microsomal stability, mouse; format: in vitro ADME; conditions: liver microsomes
MDR1 = experiment: Permeability studies in MDCK-MDR1 cells; format: in vitro ADME; conditions: dog, MDCK-MDR1
[7] = Liver microsomal stability, human; format: in vitro ADME; conditions: liver microsomes
acetylated α-tubulin [8] = experiment: α-Tubulin acetylation studies in HEK293 cells; format: cell-based; conditions: 0.01, 0.1, 1, and 10 μM
Summary of the method: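 HEK293 cells plated 24 h ahead and treated at 70% confluency with 10 nM–10 µM. Lysed in MPER with protease inhibitors; 2 µg protein boiled, run on 12% gel, transferred to PVDF. Blocked in 5% milk/TBST; anti-acetyl-tubulin 1:3000 overnight at 4 °C, then HRP secondary 1:5000; ECL. Reprobed for total α-tubulin at 1:1000. Densitometric ratio normalized to 10 µM reference HDAC6 inhibitor; n = 3–4; one-way ANOVA vs vehicle.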

CYP2C19 = CYP2C19 (Homo sapiens, UniProt P33261); experiment: CYP inhibition, 2C19; format: in vitro ADME
CYP1A2 = molecular target: T1, CYP1A2 (Homo sapiens, UniProt P05177); experiment: CYP inhibition, 1A2; format: in vitro ADME
T1 sequence (P05177 1-516): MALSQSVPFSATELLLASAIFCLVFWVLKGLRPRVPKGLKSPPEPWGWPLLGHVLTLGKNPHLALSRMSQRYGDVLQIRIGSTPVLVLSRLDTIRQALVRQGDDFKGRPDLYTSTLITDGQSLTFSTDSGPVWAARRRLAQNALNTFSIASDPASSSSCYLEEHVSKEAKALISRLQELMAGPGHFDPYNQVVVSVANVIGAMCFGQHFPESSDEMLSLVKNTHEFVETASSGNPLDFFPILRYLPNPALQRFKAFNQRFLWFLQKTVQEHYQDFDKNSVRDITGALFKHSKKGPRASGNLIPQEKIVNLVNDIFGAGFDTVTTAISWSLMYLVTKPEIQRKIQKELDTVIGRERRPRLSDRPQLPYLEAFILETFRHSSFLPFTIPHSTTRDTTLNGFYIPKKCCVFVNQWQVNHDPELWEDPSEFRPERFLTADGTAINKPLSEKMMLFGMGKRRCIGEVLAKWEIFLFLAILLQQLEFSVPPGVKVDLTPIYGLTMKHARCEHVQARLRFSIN

CYP2C9 = CYP2C9 (Homo sapiens, UniProt P11712); experiment: CYP inhibition, 2C9; format: in vitro ADME
hERG = hERG (Homo sapiens, UniProt Q12809); experiment: hERG test in HEK293 cells; format: cell-based
acetylated α-tubulin [9] = experiment: Immunoblot of acetylated α-tubulin in mouse hippocampus; format: in vivo, mice; conditions: 20 mg/kg, 2 h after treatment
Summary of the method: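 Male C57BL/6 WT and Fmr1−/− mice, 8–10 weeks old, given 20 mg/kg IP twice daily on days 1–2, plus a dose 1 h before cognitive testing on days 3 and 4. Hippocampi taken 2 h after treatment and homogenized in Tris pH 7.4 lysis buffer with protease and phosphatase inhibitors. Spun at 20,800 × g for 10 min; Bradford assay. 10 µg protein run on SDS-PAGE to nitrocellulose; acetyl-α-tubulin and α-tubulin antibodies at 1:4000.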

CYP3A4 = CYP3A4 (Homo sapiens, UniProt P08684); experiment: CYP inhibition, 3A4; format: in vitro ADME
[10] = Hepatocyte stability, mouse; format: in vitro ADME; conditions: hepatocytes
acetylated histone 3 = experiment: Histone acetylation in N2a cells; format: cell-based; conditions: compared to vehicle
Summary of the method: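 N2a cells treated at 1 µM or 10 nM; reference HDAC inhibitors served as positive controls. Histones extracted by kit; protein by micro BCA. Samples denatured in reducing buffer at 95 °C for 5 min and blotted to PVDF. Blocked in 5% BSA/TBST 1 h at RT; primaries overnight: acetyl-H3 K9+K14 1:1000, histone 4 1:1000. Ratios normalized to vehicle; n = 4; one-way ANOVA vs vehicle.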

Chain of CYP2C9 (P11712 whole entry): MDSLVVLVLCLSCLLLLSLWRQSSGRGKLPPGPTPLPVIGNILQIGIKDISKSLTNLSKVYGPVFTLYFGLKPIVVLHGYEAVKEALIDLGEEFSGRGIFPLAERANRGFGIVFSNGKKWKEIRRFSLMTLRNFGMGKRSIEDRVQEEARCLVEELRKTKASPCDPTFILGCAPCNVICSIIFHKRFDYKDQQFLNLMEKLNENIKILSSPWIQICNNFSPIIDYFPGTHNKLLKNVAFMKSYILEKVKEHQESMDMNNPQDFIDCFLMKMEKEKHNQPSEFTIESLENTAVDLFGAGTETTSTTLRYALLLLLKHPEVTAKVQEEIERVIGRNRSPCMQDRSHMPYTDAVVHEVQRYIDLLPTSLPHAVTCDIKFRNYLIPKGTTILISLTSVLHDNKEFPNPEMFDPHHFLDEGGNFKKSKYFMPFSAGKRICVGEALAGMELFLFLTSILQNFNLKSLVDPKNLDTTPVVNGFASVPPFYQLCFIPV
Chain of CYP2C19 (P33261 whole entry): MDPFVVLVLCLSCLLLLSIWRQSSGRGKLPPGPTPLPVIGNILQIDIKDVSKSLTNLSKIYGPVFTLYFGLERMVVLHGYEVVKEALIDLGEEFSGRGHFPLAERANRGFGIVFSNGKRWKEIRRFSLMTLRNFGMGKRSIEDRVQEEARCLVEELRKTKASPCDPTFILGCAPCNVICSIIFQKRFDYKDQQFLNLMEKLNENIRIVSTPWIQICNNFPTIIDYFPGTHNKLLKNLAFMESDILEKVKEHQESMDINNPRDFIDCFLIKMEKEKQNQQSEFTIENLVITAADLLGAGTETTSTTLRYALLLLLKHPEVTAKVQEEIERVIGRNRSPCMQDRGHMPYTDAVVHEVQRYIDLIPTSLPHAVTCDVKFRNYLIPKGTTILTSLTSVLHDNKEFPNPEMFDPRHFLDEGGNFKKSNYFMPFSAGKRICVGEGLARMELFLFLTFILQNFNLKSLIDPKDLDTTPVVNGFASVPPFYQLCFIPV
Chain of CYP3A4 (P08684 whole entry): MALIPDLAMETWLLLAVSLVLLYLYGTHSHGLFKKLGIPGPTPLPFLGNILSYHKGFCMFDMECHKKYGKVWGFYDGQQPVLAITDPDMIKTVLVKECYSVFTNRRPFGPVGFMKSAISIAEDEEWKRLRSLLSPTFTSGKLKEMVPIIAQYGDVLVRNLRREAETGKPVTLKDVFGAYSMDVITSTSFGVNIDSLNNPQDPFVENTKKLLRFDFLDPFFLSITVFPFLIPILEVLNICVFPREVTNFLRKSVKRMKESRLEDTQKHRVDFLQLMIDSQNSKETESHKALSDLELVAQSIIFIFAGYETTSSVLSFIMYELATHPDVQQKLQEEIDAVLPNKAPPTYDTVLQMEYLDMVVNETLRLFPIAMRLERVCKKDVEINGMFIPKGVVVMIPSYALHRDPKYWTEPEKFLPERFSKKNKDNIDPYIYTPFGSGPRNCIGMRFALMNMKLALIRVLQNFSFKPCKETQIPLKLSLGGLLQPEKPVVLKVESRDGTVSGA
Chain of hERG (Q12809 whole entry): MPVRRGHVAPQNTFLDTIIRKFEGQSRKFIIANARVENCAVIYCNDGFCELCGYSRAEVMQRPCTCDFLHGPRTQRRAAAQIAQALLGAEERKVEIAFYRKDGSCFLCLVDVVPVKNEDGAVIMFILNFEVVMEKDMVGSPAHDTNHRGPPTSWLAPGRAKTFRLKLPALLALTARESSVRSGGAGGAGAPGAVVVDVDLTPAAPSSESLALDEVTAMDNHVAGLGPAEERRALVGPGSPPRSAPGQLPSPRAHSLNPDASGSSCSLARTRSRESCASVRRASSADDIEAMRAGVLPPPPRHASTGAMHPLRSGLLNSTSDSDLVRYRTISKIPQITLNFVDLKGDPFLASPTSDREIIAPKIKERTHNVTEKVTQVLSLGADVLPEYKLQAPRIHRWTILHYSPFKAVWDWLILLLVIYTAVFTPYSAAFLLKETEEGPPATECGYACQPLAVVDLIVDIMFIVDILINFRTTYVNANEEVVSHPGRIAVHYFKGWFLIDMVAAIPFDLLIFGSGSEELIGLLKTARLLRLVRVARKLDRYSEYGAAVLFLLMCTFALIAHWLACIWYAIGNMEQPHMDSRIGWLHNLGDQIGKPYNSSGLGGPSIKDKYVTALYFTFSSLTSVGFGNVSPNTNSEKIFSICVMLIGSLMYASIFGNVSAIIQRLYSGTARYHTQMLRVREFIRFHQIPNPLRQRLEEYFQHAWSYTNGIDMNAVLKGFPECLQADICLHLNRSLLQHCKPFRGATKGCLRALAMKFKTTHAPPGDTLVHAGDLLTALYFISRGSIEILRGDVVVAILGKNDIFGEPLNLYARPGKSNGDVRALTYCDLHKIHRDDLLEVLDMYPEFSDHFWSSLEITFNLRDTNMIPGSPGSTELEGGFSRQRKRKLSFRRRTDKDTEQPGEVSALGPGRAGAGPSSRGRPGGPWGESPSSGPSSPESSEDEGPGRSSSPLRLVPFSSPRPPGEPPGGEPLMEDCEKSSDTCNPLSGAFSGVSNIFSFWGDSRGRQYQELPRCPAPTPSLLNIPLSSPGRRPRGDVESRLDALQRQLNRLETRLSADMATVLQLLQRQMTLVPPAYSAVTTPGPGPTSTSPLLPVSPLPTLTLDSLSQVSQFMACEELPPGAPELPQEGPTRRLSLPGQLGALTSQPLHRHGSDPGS
Chain of CYP2D6 (P10635 whole entry): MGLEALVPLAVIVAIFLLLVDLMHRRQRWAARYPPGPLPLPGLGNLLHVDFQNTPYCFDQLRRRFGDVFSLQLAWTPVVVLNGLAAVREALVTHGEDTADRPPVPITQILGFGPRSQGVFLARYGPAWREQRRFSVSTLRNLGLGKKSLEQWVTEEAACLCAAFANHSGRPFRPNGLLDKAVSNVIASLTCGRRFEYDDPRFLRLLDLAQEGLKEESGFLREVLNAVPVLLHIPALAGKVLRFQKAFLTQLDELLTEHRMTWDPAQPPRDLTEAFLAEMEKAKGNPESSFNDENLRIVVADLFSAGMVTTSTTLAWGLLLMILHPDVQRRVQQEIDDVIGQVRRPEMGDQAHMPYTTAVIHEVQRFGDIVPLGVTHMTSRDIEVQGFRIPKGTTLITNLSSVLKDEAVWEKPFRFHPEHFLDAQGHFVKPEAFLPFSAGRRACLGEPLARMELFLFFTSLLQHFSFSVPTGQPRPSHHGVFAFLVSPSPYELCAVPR

## O=C(NO)c1ccc(CN2CCCc3cc(Cl)ccc32)cc1 [SW-100, 4-((6-Chloro-3,4-dihydroquinolin-1(2H)-yl)methyl)-N-hydroxybenzamide]
[1]; brain
  concentration at 1 h: 142 ± 52.3 ng/mL
  concentration at 4 h: 11.5 ± 0.3 ng/mL
[1]; brain/plasma
  Kp at 1 h: 2.44
[1]; plasma
  concentration at 1 h: 58.2 ± 24.9 ng/mL
  concentration at 4 h: 2.52 ± 0.13 ng/mL
[2]
  half-life: 30 min
Fmr1^−/− mice [3]
  temporal order: time exploring first versus most recent object: spent significantly more time exploring the first object compared to the most recent object presented
[4]
  Ames test: negative
Fmr1^−/− mice [5]; Fmr1^−/− mice
  novel object recognition: time exploring novel versus familiar object: spent significantly more time exploring the novel object than the familiar object
Fmr1^−/− mice [5]; WT mice
  novel object recognition: did not alter the novel object recognition of WT mice
CYP2D6
  inhibition at 10 µM: 2.51%
[6]
  half-life: 23 min
MDR1
  Papp A→B at 2 h: 4.58 ×10⁻⁶ cm/s
  Papp B→A at 2 h: 2.33 ×10⁻⁶ cm/s
[7]
  half-life: 23 min
Acetylated α-tubulin [8]
  effect on acetylated α-tubulin levels (in words): more obvious increase in the acetylated α-tubulin levels in a dose-dependent manner
CYP2C19
  inhibition at 10 µM: 83.2%
CYP1A2
  inhibition at 10 µM: 20.5%
CYP2C9
  inhibition at 10 µM: 18.8%
hERG
  IC50: 12.2 µM
Acetylated α-tubulin [9]; Fmr1^−/− mice
  acetylated α-tubulin levels in the hippocampus: significantly increased
Acetylated α-tubulin [9]; WT mice
  hippocampal α-tubulin acetylation: no significant influence
CYP3A4
  inhibition at 10 µM: -0.63%
[10]
  half-life: 10 min
Acetylated histone 3
  levels of acetylated histone 3 to histone 4: < 1.5 fold
